ChEMBL document CHEMBL1134518, “5-(Tryptophyl)amino-1,3-dioxoperhydropyrido[1,2-c]pyrimidine-based potent and selective CCK(1)receptor antagonists: structure-activity relationship studies on the substituent at N2-position” (J Med Chem, 2001)

Columns and labels:
[1] = molecular target: T1, Cholecystokinin receptor type A (Rattus norvegicus, UniProt P30551); test: Inhibition of [3H]pCCK-8 specific binding to cholecystokinin type A receptor in rat pancreas
T1 sequence (P30551 whole entry): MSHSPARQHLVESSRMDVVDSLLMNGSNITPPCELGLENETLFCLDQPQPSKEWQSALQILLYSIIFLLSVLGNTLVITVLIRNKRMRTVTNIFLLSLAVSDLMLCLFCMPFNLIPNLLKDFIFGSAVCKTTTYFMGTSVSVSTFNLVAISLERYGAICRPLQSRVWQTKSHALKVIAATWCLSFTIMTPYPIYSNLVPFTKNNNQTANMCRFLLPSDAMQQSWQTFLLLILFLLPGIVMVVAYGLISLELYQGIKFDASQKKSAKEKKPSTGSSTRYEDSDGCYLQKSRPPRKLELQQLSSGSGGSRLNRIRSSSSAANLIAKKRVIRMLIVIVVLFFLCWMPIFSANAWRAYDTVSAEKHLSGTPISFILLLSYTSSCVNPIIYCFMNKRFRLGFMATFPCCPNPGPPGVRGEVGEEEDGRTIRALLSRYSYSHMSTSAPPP
How it was run: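 Rat pancreas homogenized in Pipes-HCl pH 6.5 with 30 mM MgCl2, centrifuged twice at 50 000g, 10 min, 4 °C. Membranes (0.2 mg protein/tube) incubated with 0.5 nM [3H]pCCK-8, 30 mM MgCl2, bacitracin and SBTI (0.2 mg/mL each), 120 min, 25 °C. Seven test concentrations in triplicate, at least three experiments.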

[2] = species: Rattus norvegicus; test: Inhibition of amylase release stimulated by CCK-8 (0.1 nM) in dispersed pancreatic acini; assay type: functional
How it was run: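 Pancreatic acini prepared by collagenase digestion (two 6 min incubations, 37 °C). Acini were suspended in theophylline/BSA-containing buffer and incubated 30 min, 37 °C, under O2 with 0.1 nM CCK-8 and increasing compound concentrations. Released amylase was measured as a percentage of acinar content. IC50 came from linear regression of % inhibition. Three to six experiments in duplicate.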

[3] = molecular target: T2, Gastrin/cholecystokinin type B receptor (Rattus norvegicus, UniProt P30553); test: Inhibition of [3H]pCCK-8 specific binding cholecystokinin type B receptor in rat cerebral cortex membranes; assay type: cell membranes, Membrane
T2 sequence (P30553 whole entry): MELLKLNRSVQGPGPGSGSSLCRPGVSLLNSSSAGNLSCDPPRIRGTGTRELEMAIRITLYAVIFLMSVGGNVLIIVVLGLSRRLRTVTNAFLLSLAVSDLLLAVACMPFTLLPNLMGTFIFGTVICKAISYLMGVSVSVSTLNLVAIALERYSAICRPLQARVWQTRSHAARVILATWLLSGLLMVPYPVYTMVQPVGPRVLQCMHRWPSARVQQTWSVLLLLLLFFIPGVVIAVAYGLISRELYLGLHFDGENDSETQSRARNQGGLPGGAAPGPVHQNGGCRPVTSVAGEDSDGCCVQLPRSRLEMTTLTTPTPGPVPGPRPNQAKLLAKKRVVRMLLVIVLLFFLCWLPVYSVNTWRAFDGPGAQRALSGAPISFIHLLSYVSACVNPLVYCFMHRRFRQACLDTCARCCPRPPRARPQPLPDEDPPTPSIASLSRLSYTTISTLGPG
How it was run: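 Rat brain cortex homogenized in 50 mM Tris-HCl pH 7.4 with 5 mM MgCl2, centrifuged twice at 100 000g, 35 min, 4 °C. Membranes (0.45 mg protein/tube) incubated with 1 nM [3H]pCCK-8 plus bacitracin 0.2 mg/mL, 60 min, 25 °C. Seven test concentrations in triplicate, at least three experiments.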

Row | IC50 [1] | IC50 [3] | Compound | IC50 [2]
1 | 15 nM | > 10000 nM | C[C@H](c1ccccc1)N1C(=O)C[C@H]2[C@H](NC(=O)[C@H](Cc3c[nH]c4ccccc34)NC(=O)OC(C)(C)C)CCCN2C1=O | 12.6 nM
2 | > 1000 nM | > 10000 nM | CC(C)(C)OC(=O)N[C@@H](Cc1c[nH]c2ccccc12)C(=O)NC1CCCN2C(=O)N(c3cccc(O)c3)C(=O)CC12 (stereo not given in full) | 
3 | > 1000 nM | > 10000 nM | CCOC(=O)[C@H](Cc1ccccc1)N1C(=O)C[C@H]2[C@H](NC(=O)[C@H](Cc3c[nH]c4ccccc34)NC(=O)OC(C)(C)C)CCCN2C1=O | 
4 |  | > 10000 nM | CN1C(=O)C[C@@H]2[C@@H](NC(=O)[C@H](Cc3c[nH]c4ccccc34)NC(=O)OC(C)(C)C)CCCN2C1=O | 
5 | 44 nM | > 10000 nM | CC(C)(C)OC(=O)N[C@@H](Cc1c[nH]c2ccccc12)C(=O)N[C@@H]1CCCN2C(=O)N(c3cccc([N+](=O)[O-])c3)C(=O)C[C@@H]12 | 49.5 nM
6 | > 1000 nM | > 10000 nM | C[C@H](c1ccccc1)N1C(=O)C[C@@H]2[C@@H](NC(=O)[C@H](Cc3c[nH]c4ccccc34)NC(=O)OC(C)(C)C)CCCN2C1=O | 
7 | > 1000 nM | > 10000 nM | CN(C)c1cccc(N2C(=O)C[C@@H]3[C@@H](NC(=O)[C@H](Cc4c[nH]c5ccccc45)NC(=O)OC(C)(C)C)CCCN3C2=O)c1 | 
8 | 12 nM | > 10000 nM | CC(C)(C)OC(=O)N[C@@H](Cc1c[nH]c2ccccc12)C(=O)N[C@@H]1CCCN2C(=O)N(c3ccc([N+](=O)[O-])cc3)C(=O)C[C@@H]12 | 64 nM
9 | > 1000 nM | > 10000 nM | CC(C)(C)OC(=O)N[C@@H](Cc1c[nH]c2ccccc12)C(=O)N[C@H]1CCCN2C(=O)N(c3ccc([N+](=O)[O-])cc3)C(=O)C[C@H]12 | 
10 | 0.6 nM | > 10000 nM | CC(C)(C)OC(=O)N[C@@H](Cc1c[nH]c2ccccc12)C(=O)N[C@@H]1CCCN2C(=O)N(C3CCCCC3)C(=O)C[C@@H]12 | 3 nM
11 | 15.4 nM | > 10000 nM | CC(C)(C)OC(=O)N[C@H](Cc1c[nH]c2ccccc12)C(=O)N[C@@H]1CCCN2C(=O)N(c3cccc4ccccc34)C(=O)C[C@@H]12 | 93 nM
12 | 4.3 nM | > 10000 nM | CN(C)c1ccc(N2C(=O)C[C@H]3[C@H](NC(=O)[C@H](Cc4c[nH]c5ccccc45)NC(=O)OC(C)(C)C)CCCN3C2=O)cc1 | 39.8 nM
13 | > 1000 nM | > 10000 nM | CC(C)(C)OC(=O)N[C@@H](Cc1c[nH]c2ccccc12)C(=O)NC1CCCN2C(=O)N(c3cccc(C(=O)O)c3)C(=O)CC12 (stereo not given in full) | 
14 | > 1000 nM | > 10000 nM | C[C@@H](c1ccccc1)N1C(=O)C[C@@H]2[C@@H](NC(=O)[C@H](Cc3c[nH]c4ccccc34)NC(=O)OC(C)(C)C)CCCN2C1=O | 
15 | 50.8 nM | > 10000 nM | CN(C)c1cccc(N2C(=O)C[C@H]3[C@H](NC(=O)[C@H](Cc4c[nH]c5ccccc45)NC(=O)OC(C)(C)C)CCCN3C2=O)c1 | 
16 | 386 nM | > 10000 nM | CC(C)(C)OC(=O)N[C@@H](Cc1c[nH]c2ccccc12)C(=O)N[C@H]1CCCN2C(=O)N(c3ccncc3)C(=O)C[C@H]12 (relative stereo) | 
17 | > 1000 nM | 2320 nM | CN(C)c1ccc(N2C(=O)C[C@@H]3[C@@H](NC(=O)[C@H](Cc4c[nH]c5ccccc45)NC(=O)OC(C)(C)C)CCCN3C2=O)cc1 | 
18 | > 1000 nM | > 10000 nM | CC(C)(C)OC(=O)N[C@H](Cc1c[nH]c2ccccc12)C(=O)N[C@H]1CCCN2C(=O)N(c3cccc4ccccc34)C(=O)C[C@H]12 | 

Row | IC50 [1] | IC50 [3] | Compound | IC50 [2]
19 | 0.97 nM | > 10000 nM | Cc1ccccc1N1C(=O)C[C@H]2[C@H](NC(=O)[C@H](Cc3c[nH]c4ccccc34)NC(=O)OC(C)(C)C)CCCN2C1=O | 1.89 nM
20 | > 1000 nM | > 10000 nM | CCOC(=O)[C@H](Cc1ccccc1)N1C(=O)C[C@@H]2[C@@H](NC(=O)[C@H](Cc3c[nH]c4ccccc34)NC(=O)OC(C)(C)C)CCCN2C1=O | 
21 | 6.89 nM | > 10000 nM | C[C@@H](c1ccccc1)N1C(=O)C[C@H]2[C@H](NC(=O)[C@H](Cc3c[nH]c4ccccc34)NC(=O)OC(C)(C)C)CCCN2C1=O | 112 nM
22 | 0.59 nM | > 10000 nM | CC(C)(C)OC(=O)N[C@@H](Cc1c[nH]c2ccccc12)C(=O)N[C@@H]1CCCN2C(=O)N(c3cccc4ccccc34)C(=O)C[C@@H]12 | 0.73 nM
23 | 100 nM | 1320 nM | Cc1cccc(N2C(=O)C[C@@H]3[C@@H](NC(=O)[C@H](Cc4c[nH]c5ccccc45)NC(=O)OC(C)(C)C)CCCN3C2=O)c1 | 
24 | > 1000 nM | > 10000 nM | CC(C)(C)OC(=O)N[C@@H](Cc1c[nH]c2ccccc12)C(=O)N[C@H]1CCCN2C(=O)N(c3cccc([N+](=O)[O-])c3)C(=O)C[C@H]12 | 
25 | > 1000 nM | > 10000 nM | CC(C)(C)OC(=O)N[C@@H](Cc1c[nH]c2ccccc12)C(=O)N[C@H]1CCCN2C(=O)N(c3cccc4ccccc34)C(=O)C[C@H]12 | 
26 | > 1000 nM | > 10000 nM | Cc1ccccc1N1C(=O)C[C@@H]2[C@@H](NC(=O)[C@H](Cc3c[nH]c4ccccc34)NC(=O)OC(C)(C)C)CCCN2C1=O | 
27 | 15.9 nM | > 10000 nM | COc1ccc(N2C(=O)CC3C(NC(=O)[C@H](Cc4c[nH]c5ccccc45)NC(=O)OC(C)(C)C)CCCN3C2=O)cc1 (stereo not given in full) | 38.1 nM
28 | 1.18 nM | > 10000 nM | CC(C)(C)OC(=O)N[C@@H](Cc1c[nH]c2ccccc12)C(=O)N[C@@H]1CCCN2C(=O)N(c3ccccc3)C(=O)C[C@@H]12 | 3.5 nM
29 | 2.9 nM | > 10000 nM | Cc1ccc(N2C(=O)C[C@H]3[C@H](NC(=O)[C@H](Cc4c[nH]c5ccccc45)NC(=O)OC(C)(C)C)CCCN3C2=O)cc1 | 16.6 nM
30 | 628 nM | > 10000 nM | CC(C)(C)OC(=O)N[C@@H](Cc1c[nH]c2ccccc12)C(=O)N[C@H]1CCCN2C(=O)N(c3ccccc3)C(=O)C[C@H]12 | > 1000 nM
31 | > 1000 nM | > 10000 nM | COC(=O)C(Cc1ccccc1)N1C(=O)CC2C(NC(=O)[C@H](Cc3c[nH]c4ccccc34)NC(=O)OC(C)(C)C)CCCN2C1=O (stereo not given in full) | 
32 | 200 nM | 2320 nM | Cc1ccc(N2C(=O)C[C@@H]3[C@@H](NC(=O)[C@H](Cc4c[nH]c5ccccc45)NC(=O)OC(C)(C)C)CCCN3C2=O)cc1 | 
33 | 165 nM | 7160 nM | CC(C)(C)OC(=O)N[C@@H](Cc1c[nH]c2ccccc12)C(=O)N[C@H]1CCCN2C(=O)N(C3CCCCC3)C(=O)C[C@H]12 | 287 nM
34 | 70.3 nM | > 10000 nM | CC(=O)Oc1cccc(N2C(=O)C[C@H]3[C@H](NC(=O)[C@H](Cc4c[nH]c5ccccc45)NC(=O)OC(C)(C)C)CCCN3C2=O)c1 | 
35 | 3.98 nM | > 10000 nM | Cc1cccc(N2C(=O)C[C@H]3[C@H](NC(=O)[C@H](Cc4c[nH]c5ccccc45)NC(=O)OC(C)(C)C)CCCN3C2=O)c1 | 10 nM
36 | > 1000 nM | > 10000 nM | CC(C)(C)OC(=O)N[C@@H](Cc1c[nH]c2ccccc12)C(=O)NC1CCCN2C(=O)N(C(Cc3ccccc3)C(=O)O)C(=O)CC12 (stereo not given in full) | 

Row | Compound | IC50 [1] | IC50 [3] | IC50 [2]
37 | CC(C)(C)OC(=O)N[C@@H](Cc1c[nH]c2ccccc12)C(=O)N[C@@H]1CCCN2C(=O)N(Cc3ccccc3)C(=O)C[C@@H]12 [IQM-95333] |  | > 10000 nM | 
38 | CC(C)(C)OC(=O)N[C@@H](Cc1c[nH]c2ccccc12)C(=O)N[C@H]1CCCN2C(=O)N(Cc3ccccc3)C(=O)C[C@H]12 | 22.7 nM | 6150 nM | 
39 | CSCC[C@H](NC(=O)[C@H](Cc1ccc(O)cc1)NC(=O)[C@@H](N)CC(=O)O)C(=O)NCC(=O)N[C@@H](Cc1c[nH]c2ccccc12)C(=O)N[C@@H](CCSC)C(=O)N[C@@H](CC(=O)O)C(=O)N[C@@H](Cc1ccccc1)C(N)=O | 1.04 nM |  | 
